Assay outcomes (PubChem)
TRPC4 act: activators of mouse TRPC4 channel; Q9QUQ5; HEK293 TRPC4beta/mu-opioid, Fluo4 calcium fluorescence; stronger effect = higher value; B-score at 10 µM; 310,000 tested, 0.49% active;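 active = B-score above 5 SD of library B-scores, and initial fluorescence ratio not above library mean plus 5 SD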;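 note: positive B-score marks a calcium rise read as TRPC4 activation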
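Incubation: 45 min room-temperature Fluo4 loading, 110 s read / System: HEK293 cells stably co-expressing mouse TRPC4beta and mu-opioid receptor / Signal: Fluo4 fluorescence, kinetic / Control set: buffer (low) and maximal DAMGO (high) / Measure: integrated baseline-normalised fluorescence ratio, converted to per-well B score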
TRPC6 act: mouse TRPC6 channel activation | Q61143 | HEK293-TRPC6 membrane potential dye fluorescence; stronger effect = higher value | B-score at 10 µM | 310,000 tested, 0.13% active;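 active = B-score of the integrated fluorescence ratio above library mean plus 3 SD, and starting fluorescence ratio within library mean plus 5 SD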;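 note: higher score means more depolarization so channel activation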
Target sequence (Q61143 whole entry, looked up): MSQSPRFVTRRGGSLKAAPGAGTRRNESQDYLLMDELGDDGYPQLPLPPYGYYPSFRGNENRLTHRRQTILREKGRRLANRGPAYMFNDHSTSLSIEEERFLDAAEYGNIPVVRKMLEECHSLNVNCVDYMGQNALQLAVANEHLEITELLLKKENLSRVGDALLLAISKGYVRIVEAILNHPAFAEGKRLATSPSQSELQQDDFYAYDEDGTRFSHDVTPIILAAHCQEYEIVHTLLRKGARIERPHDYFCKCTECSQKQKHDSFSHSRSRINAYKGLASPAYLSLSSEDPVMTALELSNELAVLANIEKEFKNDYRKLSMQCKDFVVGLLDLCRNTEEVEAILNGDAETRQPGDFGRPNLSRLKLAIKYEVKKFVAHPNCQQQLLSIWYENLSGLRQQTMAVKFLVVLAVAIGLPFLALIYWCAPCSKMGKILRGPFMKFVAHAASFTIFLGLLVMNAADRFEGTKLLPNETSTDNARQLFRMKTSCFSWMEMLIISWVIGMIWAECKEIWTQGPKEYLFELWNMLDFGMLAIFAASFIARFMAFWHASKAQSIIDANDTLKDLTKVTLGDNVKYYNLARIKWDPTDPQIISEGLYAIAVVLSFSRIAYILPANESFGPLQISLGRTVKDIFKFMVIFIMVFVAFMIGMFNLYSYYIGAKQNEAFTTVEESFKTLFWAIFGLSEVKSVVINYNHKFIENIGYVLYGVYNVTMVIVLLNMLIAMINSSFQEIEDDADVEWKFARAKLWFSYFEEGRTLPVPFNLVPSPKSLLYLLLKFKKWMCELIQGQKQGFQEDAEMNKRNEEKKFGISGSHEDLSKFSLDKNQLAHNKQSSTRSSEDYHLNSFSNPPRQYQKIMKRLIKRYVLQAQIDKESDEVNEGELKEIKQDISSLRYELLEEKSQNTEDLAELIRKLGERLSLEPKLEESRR
TRPC4 potent: allosterically enhances the mouse TRPC4 cation channel | Q9QUQ5 | HEK293 TRPC4beta/mu-opioid, DAMGO EC20, Fluo-4 Ca2+ flux; stronger effect = higher value | B-score at 10 µM | 310,000 tested, 0.42% active | AID 2227;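 active = B-score of calcium response area above 5 SD of library B-scores, with initial fluorescence ratio within 5 SD of library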;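 note: B-score of integrated fluorescence ratio over time as area under calcium response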
TRPC6 inh: blocks the mouse TRPC6 cation channel. HEK293-TRPC6, membrane potential dye, ACh-evoked depolarization; stronger effect = lower value. 310,000 tested, 1.1% active. Q61143. B-score at 10 µM;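 active = B-score under library mean minus 3 SD, initial fluorescence not abnormally high, positive integrated signal ratio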;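 note: B-score derived from integrated fluorescence ratio over the kinetic read; more negative B-score means stronger inhibition of depolarization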
TRPC4 block: TRPC4 (mouse) channel inhibition. Q9QUQ5. HEK293 TRPC4beta/mu-opioid, DAMGO-evoked Fluo4 calcium flux; stronger effect = lower value. B-score at 10 µM. 300,000 tested, 0.39% active. AID 2247;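 active = B-score over 3 SD under the library average, no early fluorescence shift, positive overall ratio signal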
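Material: HEK293 cells with stable TRPC4beta plus mu-opioid receptor expression / Probe or stimulus: DAMGO in two steps, submaximal then maximal / Compound: single concentration per test compound / Technique: kinetic Fluo4 fluorescence imaging of calcium influx / Read-out: per-well B score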
TRPC4 spec 2: second selectivity test of TRPC6 inhibitors: effect on mouse TRPC4; shares compounds with TRPC6 inh; HEK293 TRPC4/MOR, membrane potential dye fluorescence; channel activated by saturating DAMGO dose; inhibition, % at 10 µM; 920 tested, 42% active; AID 2776;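 active = compounds whose fluorescence signal differed from control wells by over 3 SD, either direction, in both duplicate plates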
TRPC4 spec: tests whether TRPC6 inhibitors also affect mouse TRPC4 | shares compounds with TRPC6 inh | HEK293 TRPC4/mu-opioid, membrane potential fluorescence | activity change, negative = inhibition, % at 10 µM | 920 tested, 61% active;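 active = rise or fall in signal beyond 3 SD of buffer-only wells in both replicate plates, either sign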;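 note: integrated kinetic ratio of fluorescence range over baseline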
HEK293 MPD ctr 2-1: second counter-screen for TRPC6 inhibitors: parental HEK293 cells; shares compounds with TRPC6 inh; parental HEK293 membrane potential dye fluorescence; maximal acetylcholine challenge after compound addition; signal change vs control, % at 10 µM; 920 tested, 31% active;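 active = membrane potential signal moving either way by over 3 SD of the maximum-effect control, in both duplicate plates, meaning non-specific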
HEK293 MPD ctr-1: checks TRPC6 inhibitor effects in parental HEK293 cells | AID 2780 | parental HEK293 membrane potential dye fluorescence | membrane potential signal change, % at 10 µM | shares compounds with TRPC6 inh | 920 tested, 60% active;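 active = membrane potential signal shifting up or down by more than 3 SD of buffer-only wells, on both duplicate plates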
HEK293 MPD ctr-2: counter-screen for TRPC6 modulators: effect in parental HEK293 cells; 2,400 tested, 51% active; membrane potential dye fluorescence; shares compounds with TRPC6 inh; membrane potential signal change, % at 10 µM; AID 488924;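 active = membrane potential signal moves up or down beyond 5 SD from buffer-only wells, on both duplicate plates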
HEK293 MPD ctr 2-2: parental HEK293 nonspecific activity of TRPC6 modulators, second screen. inhibition, % at 10 µM. shares compounds with TRPC6 inh. membrane potential dye fluorescence; after compound, maximal acetylcholine stimulation. 2,400 tested, 14% active;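 active = membrane potential signal drops by more than 5 SD from the mean control signal, in both duplicate plates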;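 note: plate controls were acetylcholine ECmax control wells for no effect and buffer only wells for full effect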
TRPC4 ctr mod: mouse TRPC4 off-target activity of TRPC6 modulators | 2,400 tested, 69% active | shares compounds with TRPC6 inh | HEK293 TRPC4/mu-opioid, membrane potential fluorescence | percent change from control (negative = decrease, positive = increase), % at 10 µM | AID 488927;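 active = membrane potential signal moved up or down beyond 5 SD of buffer control wells, in both duplicate plates, actives on both sides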;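 note: plate controls were assay buffer wells for no effect and DAMGO maximal-effect wells for full effect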
TRPC4 ctr inh 2: second selectivity test of TRPC6 modulators against mouse TRPC4. shares compounds with TRPC6 inh. HEK293 TRPC4/mu-opioid, membrane potential dye fluorescence; stimulated with maximal-effect DAMGO. inhibition, % at 10 µM. 2,400 tested, 55% active. AID 488928;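 active = drop in membrane potential signal beyond 5 SD of the control wells in both duplicate plates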;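 note: TRPC4 counter screen for TRPC6 hits run under conditions tuned for TRPC6 not TRPC4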
TRPC6 block conf: confirmation of mouse TRPC6 inhibitors; AID 488960; 3,300 tested, 43% active; HEK293-TRPC6, membrane potential dye, ACh-evoked depolarization; shares compounds with TRPC6 inh; inhibition, % at 10 µM;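 active = fluorescence ratio falls more than 5 SD below the full-stimulation control mean, in both duplicate runs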;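 note: integrated fluorescence ratio of peak minus minimum over baseline after agonist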
TRPC6 act confirm: mouse TRPC6 activator confirmation; shares compounds with TRPC6 inh; AID 488961; activation, % at 10 µM; 2,800 tested, 11% active; HEK293-TRPC6 membrane potential dye fluorescence, FDSS;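 active = ratio signal rise beyond 5 SD above unstimulated control wells' mean, seen in both duplicate runs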;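 note: plate controls were buffer EC0 wells for no effect and acetylcholine ECmax response for full effect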
Active calls of the source: *; i = inactive; . = no result shown. Compounds with a hit are over-represented: about 2.3% of the library has one in this group of screens.

SMILES | TRPC4 act | TRPC6 act | TRPC4 potent | TRPC6 inh | TRPC4 block | TRPC4 spec 2 | TRPC4 spec | HEK293 MPD ctr 2-1 | HEK293 MPD ctr-1 | TRPC6 block conf | TRPC6 act confirm | others
CCOCCn1c(=O)c2c(nc3n2CCN3c2ccc(CC)cc2)n(C)c1=O | i | i | i | i | i | . | . | . | . | . | .
O=C(ONC1=NCCCCC1)c1cccc([N+](=O)[O-])c1 | i | i | i | i | i | . | . | . | . | . | .
COC(=O)c1ccsc1NC(=O)CN1CCN(Cc2ccc3c(c2)OCO3)CC1 | i | i | i | -6.65* | i | i | 19.1%* | 389.0%* | 16.3%* | i | .
COc1ccccc1C(CNC(=O)C(CCSC)NS(=O)(=O)c1ccccc1F)N1CCCC1 (configuration not stated) | i | i | i | i | i | . | . | . | . | . | .
Cc1cc(CNC(=O)C2(C(F)(F)F)C/C(=C\Cc3ccccc3)CCCO2)nn1C (configuration not stated) | i | i | i | i | i | . | . | . | . | . | .
CCN(CC)CCCNCC(=O)Nc1ccc2c(c1)CCC2 | i | i | i | i | i | . | . | . | . | . | .
COc1cc(NC(=O)CN2CCN(Cc3ccc4c(c3)OCO4)CC2)cc(OC)c1 | i | i | i | i | i | . | . | . | . | . | .
Clc1c(-c2nnc3n2CCCCC3)sc2ccccc12 | i | i | i | i | i | . | . | . | . | . | .
CCN(CC)C(=O)CSc1nc2ccccc2c(=O)n1-c1cccc(OC)c1 | i | 12.4* | i | -5.9* | i | . | . | . | . | i | 73.0%* | HEK293 MPD ctr-2=157.5%*;HEK293 MPD ctr 2-2=i;TRPC4 ctr mod=36.0%*;TRPC4 ctr inh 2=i
O=C(CNC1CCCCCC1)Nc1ccc(N2CCCC2)cc1 | i | i | i | i | i | . | . | . | . | . | .
O=C1c2cccc3cccc(c23)C(=O)N1CCN1CCN(CC(O)COc2ccccc2)CC1 (configuration not stated) | i | i | i | -5.19* | i | . | . | . | . | i | i | HEK293 MPD ctr-2=i;HEK293 MPD ctr 2-2=i;TRPC4 ctr mod=i;TRPC4 ctr inh 2=i
O=C(Nc1ccncc1)Nc1ccncc1 | i | i | i | -7.47* | i | . | . | . | . | i | i | HEK293 MPD ctr-2=-309.5%*;HEK293 MPD ctr 2-2=69.5%*;TRPC4 ctr mod=-50.5%*;TRPC4 ctr inh 2=37.5%*
CCCCOc1ccc(C2=CSC3=NCCN23)cc1[N+](=O)[O-] | i | i | i | -5.13* | i | . | . | . | . | 44.5%* | i | HEK293 MPD ctr-2=-75.0%*;HEK293 MPD ctr 2-2=i;TRPC4 ctr mod=-20.5%*;TRPC4 ctr inh 2=43.5%*
O=C(COC(=O)c1cccnc1Cl)Nc1cc(S(=O)(=O)N2CCCCC2)ccc1Cl | i | i | i | i | i | . | . | . | . | . | .
CCOC(=O)C1=C(C)N(C)C(=S)NC1c1ccccc1 (configuration not stated) | i | i | i | i | i | . | . | . | . | . | .
CC(C)n1cnc2c(N(C)c3ccccc3)nc(N(CCN(C)C)Cc3ccccc3)nc21 | 110* | i | i | -5.79* | i | . | . | . | . | 48.5%* | i | HEK293 MPD ctr-2=87.0%*;HEK293 MPD ctr 2-2=i;TRPC4 ctr mod=40.0%*;TRPC4 ctr inh 2=96.5%*
